Source: ChEMBL document CHEMBL1149024, “Naturally occurring antiacne agents” (1994)
In brackets after ≈: the same amount, converted by molar mass. Activity calls are given as the source filed them. The rule behind the calls is not given here.

The compounds below were run on Cutibacterium acnes (assay: Antimicrobial activity Propionibacterium acnes ATCC 11827 after 2 days by broth dilution method). Settings: Cutibacterium acnes, ATCC 11827, 48 h; read-out: MIC.
Assay type: functional
Method in brief: (§1)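 Serial twofold dilutions in DMF; 30 µl of each added to 3 ml NYG broth (0.8% nutrient broth, 0.5% yeast extract, 0.1% glucose), then inoculated with 30 µl of a two-day-old culture. Incubated 2 days at 37°; growth read as turbidity (OD 660 nm). MIC is the lowest concentration giving complete growth inhibition, determined at least twice.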

Row | Structure (SMILES) | MIC
1 | C/C=C/c1ccc(OC)cc1 [ANETHOLE] | 100 µg/mL (≈ 675 µM)
2 | C=C1CC/C=C(\C)CC[C@@H]2[C@@H]1CC2(C)C [BETA-CARYOPHYLLENE] | 6.25 µg/mL (≈ 30.6 µM)
3 | C=C1CCC2CC1C2(C)C (stereo not drawn) [BETA-PINENE] | 100 µg/mL (≈ 734 µM)
4 | CC[C@H](CC[C@@H](C)[C@H]1CC[C@H]2[C@@H]3CC=C4C[C@@H](O)CC[C@]4(C)[C@H]3CC[C@]12C)C(C)C [BETA-SITOSTEROL] | > 800 µg/mL
5 | CC1(C)C2CCC1(C)C(O)C2 (stereo not given) [BORNEOL] | 200 µg/mL (≈ 1300 µM)
6 | Cn1c(=O)c2c(ncn2C)n(C)c1=O [CAFFEINE] | > 400 µg/mL
7 | CC12CCC(CC1=O)C2(C)C (stereo not given) [CAMPHOR] | 200 µg/mL (≈ 1310 µM)
8 | CC1=CCC2C(C1)C2(C)C (stereo not given) [CARENE] | 50 µg/mL (≈ 367 µM)
9 | CCCCCCCCCCCCCCCCCCO [CETOSTEARYL ALCOHOL] | > 800 µg/mL
10 | CC(C)CCC[C@@H](C)[C@H]1CC[C@H]2[C@@H]3CC=C4C[C@@H](O)CC[C@]4(C)[C@H]3CC[C@]12C [CHOLESTEROL] | > 800 µg/mL
11 | CC(C)=CCC/C(C)=C/[C@H](O)C/C(C)=C/CC/C(C)=C/CO [CRINITOL] | 25 µg/mL (≈ 81.6 µM)
12 | C=C(C)[C@H]1CC=C(C)CC1 [D-LIMONENE] | 50 µg/mL (≈ 367 µM)
13 | CCCCCCCCC(C)O (stereo not given) [DECAN-2-OL] | 100 µg/mL (≈ 632 µM)
14 | CCCCCCCCCCCC(=O)O [DODECANOATE] | 50 µg/mL (≈ 250 µM)
15 | C=CCc1ccc(O)c(OC)c1 [EUGENOL] | 50 µg/mL (≈ 304 µM)
16 | CC(C)=CCC/C(C)=C/CC/C(C)=C/CO [FARNESOL] | 6.25 µg/mL (≈ 28.1 µM)
17 | CC(C)=CCC/C(C)=C/CO [GERANIOL] | 400 µg/mL (≈ 2590 µM)
18 | CCCCCC/C=C\CCCCCCCc1cccc(O)c1C(=O)O [GINGKOLIC ACID] | 0.78 µg/mL (≈ 2.25 µM)
19 | CCCC(O)CC (stereo not given) [HEXAN-3-OL] | > 800 µg/mL

Row | Structure (SMILES) | MIC
20 | CC(C)c1cccc(=O)c(O)c1 [HINOKITIOL] | 12.5 µg/mL (≈ 76.1 µM)
21 | c1ccc2[nH]ccc2c1 [INDOLE] | 200 µg/mL (≈ 1710 µM)
22 | C/C=C/c1ccc2c(c1)OCO2 [ISOSAFROLE] | 200 µg/mL (≈ 1230 µM)
23 | C=CC(C)(O)CCC=C(C)C (stereo not given) [LINALOOL] | 200 µg/mL (≈ 1300 µM)
24 | C=C1[C@H]2CC[C@@H]3[C@H]2C(C)(C)CCC[C@]13C [LONGIFORENE] | 6.25 µg/mL (≈ 30.6 µM)
25 | CC1CCC(C(C)C)C(O)C1 (stereo not given) [MENTHOL] | 400 µg/mL (≈ 2560 µM)
26 | C=CCc1ccc(OC)c(OC)c1 [METHYLEUGENOL] | 200 µg/mL (≈ 1120 µM)
27 | CC(C)c1oc(=O)cc2c1[C@@H](O)[C@H]1OC(=O)[C@@]3(C)[C@@H](O)[C@H]4O[C@H]4[C@@]2(C)[C@@H]13 [NAGILACTONE C] | > 800 µg/mL
28 | CC(C)[C@H]1OC(=O)C=C2C13O[C@@H]3[C@H]1OC(=O)[C@@]3(C)[C@@H](O)CC[C@@]2(C)[C@@H]13 (stereo not given in full) [NAGILACTONE E] | > 800 µg/mL
29 | C=CC(C)(O)CC/C=C(\C)CCC=C(C)C (stereo not given) [NEROLIDOL] | 25 µg/mL (≈ 112 µM)
30 | CCCCCCCCO [OCTANOL] | 200 µg/mL (≈ 1540 µM)
31 | CC1(C)CCC[C@]2(C)[C@@H](C=O)C(C=O)=CC[C@@H]12 [POLYGODIAL] | 25 µg/mL (≈ 107 µM)
32 | C=CCc1ccc2c(c1)OCO2 [SAFROLE] | 50 µg/mL (≈ 308 µM)
33 | O=C(O)c1ccccc1O [SALICYLIC ACID] | 400 µg/mL (≈ 2900 µM)
34 | CC1=CCC(O)(C(C)C)CC1 (stereo not given) [TERPINEOL] | 800 µg/mL (≈ 5190 µM)
35 | CC1=CCC(=C(C)C)CC1 [TERPINOLENE] | 50 µg/mL (≈ 367 µM)
36 | Cc1ccc(C(C)C)c(O)c1 [THYMOL] | 200 µg/mL (≈ 1330 µM)
37 | CC(C)c1c(O)ccc2c1CC[C@H]1C(C)(C)CCC[C@]21C [TOTAROL] | 0.39 µg/mL (≈ 1.36 µM)
38 | C/C=C/c1cc(OC)c(OC)cc1OC [TRANS-ASARONE] | 100 µg/mL (≈ 480 µM)

What follows are compounds tested on Cutibacterium acnes (assay: Antimicrobial activity Propionibacterium acnes ATCC 11827 up to 200 ug/ml after 2 days by broth dilution method). Settings: not given.
Assay type: functional, organism-based
Method in brief: as §1

Row | Structure (SMILES) | Activity
39 | CCCCCCCCCCCCCCCOC(=O)CCCCCCCCCCC [PENTADECANYLDODECANOATE] | inactive

The compounds below were run on Cutibacterium acnes (assay: Antimicrobial activity Propionibacterium acnes ATCC 11827 after 2 days by twofold dilution method in presence of 1000 units of lipase). Settings: ATCC 11827, 48 h.
Assay type: functional

Row | Structure (SMILES) | MIC
40 | CCCCCCCCCCCCCCCOC(=O)CCCCCCCCCCC [PENTADECANYLDODECANOATE] | 1.56 µg/mL
